Sampled rows, rich in hits. Any-hit rate of the full collection: about 2%.
DNMT1 block: blocks human DNA methyltransferase DNMT1 | P26358 | hit rate 0.83% among 360,000 | AID 588458 | DNMT1 molecular beacon, Hinp1I cleavage, fluorescence | inhibition (reported as % activation of signal), % at 10 µM; in the data active means inhibition above about 50%
Rpn11 block: inhibitors of human proteasome Rpn11. O00487. human 26S proteasome, Ub4-pepOG fluorescence polarization; 20S core pre-blocked with epoxomicin. inhibition, % at 20 µM. hit rate 0.59% among 360,000. AID 588493;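 active means inhibition at 20 µM, scaled to each plate's controls, above about 33%, limit read from the data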
Target sequence (O00487 whole entry, looked up): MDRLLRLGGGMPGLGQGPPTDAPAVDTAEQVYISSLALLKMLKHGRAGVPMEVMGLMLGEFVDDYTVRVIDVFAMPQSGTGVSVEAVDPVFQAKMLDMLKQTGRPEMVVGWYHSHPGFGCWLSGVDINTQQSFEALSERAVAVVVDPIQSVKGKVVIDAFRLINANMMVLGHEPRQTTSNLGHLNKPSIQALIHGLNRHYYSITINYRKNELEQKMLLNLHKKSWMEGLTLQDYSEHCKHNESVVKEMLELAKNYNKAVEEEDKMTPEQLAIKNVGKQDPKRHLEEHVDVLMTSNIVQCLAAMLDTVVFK
STEP block: blocks human striatal-enriched tyrosine phosphatase; P54829; recombinant STEP, OMFP fluorogenic substrate, fluorescence; inhibition, % at 20 µM; hit rate 0.25% among 360,000; AID 588621;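 active means inhibition at 20 µM, scaled per plate between control wells, above about 37%, limit read from the data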;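 further: 0% = DMSO with enzyme and substrate and 100% = substrate only without enzyme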
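Material: STEP (striatal-enriched tyrosine phosphatase) enzyme, cell-free | Medium: 50 mM Bis-Tris pH 6.0 with 2.5 mM DTT and 0.005% Tween 20 | Read-out: Percent inhibition scaled to no-enzyme and uninhibited-enzyme controls, plate-pattern corrected | Signal: Fluorescence read at 480 nm ex / 540 nm em | Times: 20 min reaction, room temperature, in the dark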
Scp1 inh: inhibitors of human Scp-1 phosphatase; Recombinant Scp1, phosphopeptide, malachite green phosphate absorbance; inhibition, % at 20 µM; hit rate 0.88% among 340,000; AID 493091;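 active means inhibition above about 50% at 20 µM, limit read from the data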;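 further: plate controls were DMSO wells with enzyme for no effect and wells lacking enzyme for full effect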
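Material – SCP-1 phosphatase catalytic domain, residues 76-261 · Buffer or medium – Acidic Tris acetate buffer with magnesium and detergent · Also added – Phospho 17-mer peptide substrate · Compound – single 20 µM dose, 1% DMSO · Times – 45 min room-temperature reaction, 5 min colour, 30 min stabiliser · Technique – Phosphate-binding colour reagent, absorbance read at 630 nm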
LMPTP block: LMPTP (human) inhibition; hit rate 0.22% among 360,000; AID 651560; recombinant LMPTP-A, OMFP fluorogenic substrate, fluorescence intensity; inhibition, % at 20 µM;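 active means compounds that cut the enzyme signal by at least half of the control window in the single-dose screen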;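 further: plate controls were DMSO wells with enzyme plus substrate for no effect and substrate without enzyme for full effect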
Target sequence (P24666 whole entry, looked up): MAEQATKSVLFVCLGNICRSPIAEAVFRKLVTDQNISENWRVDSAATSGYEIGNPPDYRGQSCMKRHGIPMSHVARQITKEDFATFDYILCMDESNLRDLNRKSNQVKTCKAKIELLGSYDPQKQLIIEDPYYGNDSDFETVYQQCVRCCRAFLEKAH
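Assay system: LMPTP-A enzyme. Input: 0.625 nM LMPTP-A final. Probe or stimulus: 400 µM OMFP. Compound dosing: single 20 µM dose. Schedule: 50 min dark incubation at room temperature. Detection: fluorescence intensity of OMFP turnover product. Read-out: percent inhibition versus substrate-only and uninhibited controls. Benchmarks: no-enzyme low control, uninhibited high control.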
Active calls of the source: *; · = no result given.

SMILES	DNMT1 block	Rpn11 block	STEP block	Scp1 inh	LMPTP block
CC(C)(CNC(=O)CC1C(=O)NCCN1Cc1cccc(F)c1F)N1CCOCC1 (stereo unspecified)	1	-7	-4	-7	-2
O=C(CN1CCN(S(=O)(=O)c2ccc(F)cc2)CC1)c1ccc(O)c(O)c1	2	-16	2	-2	66*
Nc1ccc(Cc2ccc(N)c(O)c2)cc1O	-27	·	0	-9	50*
O=C(NNC(=O)c1ccncc1)Nc1ccc(N=Nc2ccccc2)cc1	7	0	0	-8	0
O=C(NCCN1CCN(c2cccc(Cl)c2)CC1)c1ccc(CSc2nc3ccncc3[nH]2)cc1	-11	9	1	-1	83*
Cc1nnc(Cc2ccccc2)c2n[nH]c(C)c12	-1	-8	0	·	0
CCOc1ccc(CNC(=O)C2CCN(S(=O)(=O)N3CCC(C)CC3)CC2)cc1OC	-3	-1	0	·	-1
CCOC(=O)C1=C(C)N=c2sc(=Cc3ccc(OCC(=O)O)cc3)c(=O)n2C1c1ccc(SC)cc1 (stereo unspecified)	89*	45*	94*	·	65*
CC1=C(C(=O)N(C)C)CC(CC(=O)NCCc2ccccn2)C(=O)N1CCCN1CCCC1=O (stereo unspecified)	8	2	-2	·	-3
COc1ccc(S(=O)(=O)NCc2cccnc2)cc1NC(=O)c1ccccc1C	53*	64*	6	50	46
COc1ccc(/C=N/NC(=O)c2cc(O)c(O)c(O)c2)cc1Cn1cc([N+](=O)[O-])cn1	22	-9	5	83*	62*
CC[N+](CC)(CC)CCOc1cccc(OCC[N+](CC)(CC)CC)c1OCC[N+](CC)(CC)CC	-2	-4	0	96*	-6
O=Cc1cccc(OC(=O)/C=C/c2ccco2)c1	92*	23	48*	69*	33
COC(=O)c1c(C)cc(O)cc1O	-2	2	1	-4	-1
O=C(c1ccccc1)N1CCCc2ccccc21	3	0	1	-6	-1
Cc1cc(C(=O)N/N=C/c2cc(Br)cc(Br)c2OC(=O)c2cccc(F)c2)n[nH]1	35	39	1	87*	65*
CCn1c(SCC(=O)Nc2ccc3c(c2)c2ccccc2n3CC)nnc1-c1ccco1	96*	14	0	74*	15
Cc1ccc(-n2c(C)cc(/C=N/Nc3ccc([N+](=O)[O-])cn3)c2C)cc1	1	19	0	102*	0
Cc1cccc(CSc2ccc(S(=O)(=O)N3CCCC3)cn2)c1	-31	-2	-3	-12	3
O=C(Nc1cc(Cl)ccc1N1CCOCC1)c1cnccn1	-1	1	-1	5	0
Cc1ccccc1NC(=O)CSc1nc(COc2ccccc2)nc2ccccc12	12	-3	-2	-2	1
O=C(CC[C@H]1O[C@@H](n2ccc(=O)[nH]c2=O)[C@H](O)[C@@H]1O)N[C@@H](Cc1ccccc1)C(=O)NCC1CCCO1 (stereo partly specified)	2	-8	0	·	0
COC(=O)c1ccc(Cn2nc(-c3ccc(C)cc3)ccc2=O)cc1	-1	4	-1	-13	2
COc1ccc(/C=N/Nc2cc(C)nc3ccccc23)cc1	27	-10	4	3	62*
C/C(=N/NC(=O)c1cc(O)c(O)c(O)c1)c1ccc([N+](=O)[O-])cc1	11	-32	1	50*	10
SMILES	DNMT1 block	Rpn11 block	STEP block	Scp1 inh	LMPTP block
O=C(O)C1C2CCC(O2)C1C(=O)Nc1cccc(Cl)c1 (stereo unspecified)	0	0	3	-10	0
COC(=O)c1ccc2c(c1)C(C)(C)C(/C=C/c1ccccc1O)=[N+]2C	-17	·	-6	99*	6
CCSc1nc2sc3c(c2c(=O)n1C1CCCCC1)CCN(C)C3	7	20	2	-5	-1
CCN1/C(=C/c2ccc3cc(C)ccc3[n+]2CC)Sc2ccc3sccc3c21	21	147*	16	47	84*
COc1ccc(-c2nnc(SCC(=O)NCc3ccco3)o2)cc1	2	-4	0	-4	0
Nc1cc2nsnc2cc1Br	111*	-48	35	6	22
CCC(CO)Oc1cc(NC(=O)c2ccc(F)cc2)c2ncn(C(C)C)c2c1 (stereo unspecified)	0	-5	-2	-3	0
CN1CCn2cnc(C(=O)N[C@@H](Cc3ccccc3)C(=O)OC(C)(C)C)c2C1=O	5	2	1	·	-1
Cc1cc(C)n(Cc2ccc(C(=O)N/N=C/c3ccc(-c4ccc([N+](=O)[O-])cc4)o3)o2)n1	98*	·	99*	102*	97*
COc1ccc(CN2CC(C(=O)NCc3ccccn3)CC2=O)cc1 (stereo unspecified)	2	-8	-1	10	1
CCCS(=O)(=O)NC(=O)C1(C)CCN(C(=O)c2cncc(Br)c2)C1 (stereo unspecified)	0	0	-2	·	-2
Nc1ccc2nc(CCCCCCCCc3nc4ccc(N)cc4[nH]3)[nH]c2c1	-14	6	2	-3	65*
CCOc1ccc(-n2ccc(=O)c(C(=O)Nc3ccc(S(=O)(=O)Nc4nccs4)cc3)n2)cc1	-1	2	-1	6	9
CCOc1cccc(C(=O)Nc2cccc(-c3nnc(-c4ccc(C)cc4)o3)c2)c1	66*	18	0	-8	5
COc1cc(/C=C2/C(=O)NN(c3ccc(Cl)c(Cl)c3)C2=O)cc([N+](=O)[O-])c1O	10	12	9	92*	6
CC(Nc1nc(-c2ccccc2F)nc2ccccc12)c1ccccc1 (stereo unspecified)	-2	1	0	1	74*
Nc1cccc2c1C(=O)N(CCOc1ccccc1F)C2=O	0	-28	-2	56*	-2
C=C1CCC2C(C)(C(=O)O)CCCC2(C)C1CCC(CO)CCO (stereo unspecified)	1	2	-2	·	-1
OC(c1ccc(F)cc1)c1nc(-c2cncnc2)cs1 (stereo unspecified)	1	-2	-1	·	-1
Cc1cc(N=NC(=O)c2ccccc2)ccc1O	58*	1	-4	-3	-1
CN(C)c1ccc(C=c2c3ccccc3n3c2cc(-c2ccc(Cl)cc2)[n+]3C)cc1	35	34	4	7	52*
Cc1nc2cc(OC3(C)CCN(Cc4ccc(OC(F)(F)F)cc4)C3)ccc2s1 (stereo unspecified)	14	-2	-2	·	2
COc1cccc(-c2cccc3c2NC(=O)C3(C)Cc2ccccc2F)c1 (stereo unspecified)	6	-1	2	·	2
CC1(C(=O)NS(=O)(=O)c2ccc(Cl)cc2)CCN1C(=O)Cc1cccs1 (stereo unspecified)	5	4	1	·	0
O=C/C=C/c1coc2ccc3ccccc3c2c1=O	·	·	·	103*	·
